Beta2AR agonist – agonists of human beta-2 adrenergic receptor inducing internalization; P07550; Am2.2-beta2AR cells, FAP receptor internalization, flow cytometry; response, % (concentration not given with the values); 340,000 compounds, 0.43% hits; AID 504454;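 active means response above a set limit, near 3 SD of response in nonfluorescent compounds, cut at about 42% in these data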
APJ antag – APJ receptor antagonism; P35414; CHO-K1 APJ beta-arrestin complementation, luminescence; inhibition, % at 20 µM; 330,000 compounds, 0.32% hits;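 active means inhibition above about 40% at 20 µM, limit read from the data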;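 further: cells challenged with 10 nM apelin-13 agonist together with compound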
Target sequence (P35414 whole entry, looked up): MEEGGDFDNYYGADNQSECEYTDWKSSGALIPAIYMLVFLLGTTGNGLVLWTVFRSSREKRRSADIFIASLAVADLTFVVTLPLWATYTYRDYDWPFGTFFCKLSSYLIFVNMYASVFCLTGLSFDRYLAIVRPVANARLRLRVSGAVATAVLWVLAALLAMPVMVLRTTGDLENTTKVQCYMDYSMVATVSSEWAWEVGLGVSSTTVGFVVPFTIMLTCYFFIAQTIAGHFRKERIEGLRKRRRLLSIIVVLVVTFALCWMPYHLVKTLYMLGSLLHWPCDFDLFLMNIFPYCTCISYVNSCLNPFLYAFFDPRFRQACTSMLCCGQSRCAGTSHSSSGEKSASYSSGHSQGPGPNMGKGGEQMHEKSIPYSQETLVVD
PfG6PD inh – PfG6PD (Plasmodium falciparum) enzyme inhibition. PfGluPho enzyme, NADPH resazurin-diaphorase fluorescence. inhibition, % at 20 µM. 350,000 compounds, 0.78% hits;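 active means inhibition reaching at least a set limit at 20 µM in the primary screen, cut at about 59% in these data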
APJ ag – agonists of human APJ apelin receptor; 330,000 compounds, 0.11% hits; activation, % at 20 µM; CHO-K1 APJ PathHunter beta-arrestin, luminescence; 0% DMSO wells, 100% apelin; AID 2520;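 active means activation more than six SD over the plate average, tested at 20 µM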
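Material: engineered CHO-K1 APJ arrestin reporter cells; amount: 1000 CHO-K1 reporter cells seeded per well; incubation: compound stimulation 90 min at 25 °C, detection 60 min; signal: luminescent beta-gal fragment complementation, chemiluminescent substrate; read-out basis: APJ agonist activity; controls: DMSO-only wells as negative, 10 nM Apelin-13 as positive control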
CXCR6 inh – CXCR6 (human) receptor inhibition; CHO-K1 PathHunter CXCR6 beta-arrestin, luminescence; 360,000 compounds, 0.36% hits; inhibition, % at 20 µM; in the data active means inhibition above about 34%, passing the limit was not always enough;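 further: antagonist mode with CXCL16 agonist at 10 nM final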
Target sequence (O00574 whole entry, looked up): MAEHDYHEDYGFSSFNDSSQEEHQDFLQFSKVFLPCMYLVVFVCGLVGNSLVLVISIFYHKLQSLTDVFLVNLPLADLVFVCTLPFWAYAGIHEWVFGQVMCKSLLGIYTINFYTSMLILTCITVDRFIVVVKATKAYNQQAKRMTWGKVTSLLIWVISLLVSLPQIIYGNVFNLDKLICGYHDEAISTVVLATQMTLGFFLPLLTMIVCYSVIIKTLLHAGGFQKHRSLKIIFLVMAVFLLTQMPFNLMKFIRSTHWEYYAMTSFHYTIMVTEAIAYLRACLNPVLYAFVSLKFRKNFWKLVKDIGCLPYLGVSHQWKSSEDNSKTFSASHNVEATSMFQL
CCR6 antag – blocks CCL20-driven beta-arrestin recruitment at human CCR6. 340,000 compounds, 0.49% hits. CHO-K1 CCR6 PathHunter beta-arrestin, luminescence, CCL20-stimulated. P51684. inhibition, % at 20 µM;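 active means compounds whose inhibition of the agonist-driven luminescence signal at 20 µM reaches about 50%, limit read from the data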;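 further: cells stimulated with CCL20 at 14 nM final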
Beta2AR ag CP1 – activates human beta-2 adrenergic receptor. shares compounds with Beta2AR agonist. Am2.2-beta2AR cells, FAP surface receptor, flow cytometry; stronger effect = lower value. percent response (surface receptor), % at 10 µM. 1,100 compounds, 25% hits;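 active means surface receptor percent response at or below 58%, roughly 3 SD from nonfluorescent compounds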
B2AR FAP counter – counter-screen for beta-2AR agonists: fluorescence in Am2.2 cells. shares compounds with Beta2AR agonist. FAP fluorogen flow cytometry, fluorescence counterscreen; stronger effect = lower value. calls only at 10 µM. 1,100 tested, under 10 active;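 active means percent response below a set limit in fluorescence channel 1 and below 50% in channel 8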
Of the large screens only hits and unclear results are named; the others gave an inactive call (follow-up assays come after a bar, where shown); ! = not active in a repeat. Compounds with a hit are over-represented: about 1.7% of the library has one in this group of screens.

COC(=O)c1ccc(C(=O)OC)c(NC(=O)CSc2cccc[n+]2[O-])c1	none | Beta2AR ag CP1 inactive | B2AR FAP counter inactive
Nc1c(Cl)ncnc1N/N=C/c1cccnc1	none
CN(C)S(=O)(=O)c1cccc(NC(=O)c2ccc(N3CCOCC3)c([N+](=O)[O-])c2)c1	Beta2AR agonist 44.7 | Beta2AR ag CP1 52.9 | B2AR FAP counter inactive
CCN(CC)c1ccc(-c2nn3c(-c4ccccc4OC)nnc3s2)cc1	Beta2AR agonist 42 | Beta2AR ag CP1 inactive | B2AR FAP counter inactive
CCSc1nc2c(c(=O)[nH]c(=O)n2C)n1CC(O)COc1ccccc1 (stereo unspecified)	none
Clc1ccccc1C(c1ccccc1)(c1ccccc1)n1ccnc1	Beta2AR agonist 51.5 | Beta2AR ag CP1 29.9 | B2AR FAP counter inactive
Cc1ccc(S(=O)(=O)/N=C2\C=C(NS(=O)(=O)c3ccccc3)C(=O)c3ccccc32)c(C)c1	none (no result: APJ antag, APJ ag)
Cc1nn(Cc2ccc(Cl)cc2)c(C)c1NC(=O)CSc1nc2c(c(C(F)(F)F)n1)CCc1ccccc1-2	none
O=C(Nc1cccc(-c2nc3ccccc3s2)c1)c1cccs1	Beta2AR agonist 51.6 | Beta2AR ag CP1 45.6 | B2AR FAP counter inactive
c1cncc(CNc2nc(-c3cccnc3)nc3ccccc23)c1	none | Beta2AR ag CP1 inactive | B2AR FAP counter inactive
CCOc1ccc(S(=O)(=O)N2CCN(C(=O)c3ccc(-n4cncn4)c([N+](=O)[O-])c3)CC2)cc1	none
c1ccc(CNc2nc(-c3ccccc3)nc3ccccc23)cc1	none
O=C(OCc1cccc(C(F)(F)F)c1)c1cc(S(=O)(=O)N2CCOCC2)ccc1F	Beta2AR agonist 56 | Beta2AR ag CP1 inactive | B2AR FAP counter inactive
COc1cc2ncc(S(=O)(=O)c3ccccc3)c(N3CCCC(C)C3)c2cc1OC (stereo unspecified)	Beta2AR agonist 69.4 | Beta2AR ag CP1 9.0 | B2AR FAP counter inactive
COc1ccc(S(=O)(=O)N(CCc2ccccc2)CC(=O)O)cc1	Beta2AR agonist 51.2 | Beta2AR ag CP1 inactive | B2AR FAP counter inactive
CCOC(=O)c1ccc(NC(=O)Nc2ccon2)cc1	Beta2AR agonist 44.0 | Beta2AR ag CP1 inactive | B2AR FAP counter inactive
COc1ccc(OC)c(S(=O)(=O)Nc2ccc(O)c3ccccc23)c1	Beta2AR agonist 52.5 | Beta2AR ag CP1 inactive | B2AR FAP counter inactive
Nc1c(Cl)ncnc1N/N=C/c1ccnc2ccccc12	none
Cc1oc(CC(C)C)cc1C(=O)Nc1cccc2ccccc12	Beta2AR agonist 42.7 | Beta2AR ag CP1 inactive | B2AR FAP counter inactive
O=C(COC(=O)CCC(=O)c1ccc(F)cc1)Nc1ccc2[nH]c(=O)[nH]c2c1	none
CC(C)COC(=O)N1CCCCC1c1cc(C(=O)Nc2ccccc2)no1 (stereo unspecified)	none (no result: Beta2AR agonist, APJ antag, PfG6PD inh, APJ ag, CCR6 antag)
O=C(Nc1ccc(Br)cc1)c1cccc(S(=O)(=O)Nc2ccccn2)c1	none
CCN(C[C@H]1N[C@@](C)(C(=O)OC)[C@H]2C(=O)N(C)C(=O)[C@@H]12)C(=O)Nc1ccc(C)cc1	none
CCOc1cc(-c2c(C)c(CC)nc(N)c2C#N)ccc1O	Beta2AR agonist 69 | Beta2AR ag CP1 inactive | B2AR FAP counter inactive
CCOC(=O)CSc1nc2sc(C)c(C)c2c(=O)[nH]1	none
C#CCOc1c(Cl)cc(/C=C2/C(=O)ON=C2C)cc1OC	none
CNc1ncnc2c1ncn2[C@H]1CN(CCc2ccccc2)C[C@@H](CO)O1	none (no result: Beta2AR agonist, APJ antag, PfG6PD inh, APJ ag, CCR6 antag)
c1ccc(CNc2nc(-c3cccnc3)nc3ccccc23)cc1	none | Beta2AR ag CP1 inactive | B2AR FAP counter inactive
O=C(Nc1ccc(S(=O)(=O)N2CCCCC2c2cccnc2)cc1)c1c(F)cccc1F (stereo unspecified)	Beta2AR agonist 87.2 | Beta2AR ag CP1 49.2 | B2AR FAP counter inactive
CC(=O)c1ccc(S(=O)(=O)NCCc2csc(-c3cccnc3)n2)cc1	none
Cc1cc(C)nc(NS(=O)(=O)c2ccc(NC(=O)c3ccco3)cc2)n1	none
COc1ccc(C(=O)NCC(=O)OCC(=O)Nc2cc(OC)ccc2OC)cc1	Beta2AR agonist 64.5 | Beta2AR ag CP1 inactive | B2AR FAP counter inactive
Clc1cccc(C2Nc3cccc4cccc(c34)N2)c1Cl	none | Beta2AR ag CP1 inactive | B2AR FAP counter inactive
CC(C)(C)OC(=O)[C@H](Cc1ccccc1)NC(=O)c1nc[nH]c1C(=O)N1CCNCC1	none
CCOc1ccc(NC(=S)NNc2ccnc3cc(Cl)ccc23)cc1	none
O=C(NC1(Cc2ccc(O)cc2)CCCCC1)c1ccccc1	Beta2AR agonist 42.9 | Beta2AR ag CP1 41.0 | B2AR FAP counter inactive
O=C(Nc1ccc2c(c1)N(S(=O)(=O)c1cccs1)CCC2)c1c(F)cccc1F	none
Cc1noc(C)c1COc1ccccc1C(=O)N(C)CC(=O)Nc1ccc(F)cc1	none
CN(Cc1ccccc1F)c1nc(-c2cccnc2)nc2ccccc12	Beta2AR agonist 79.7 | Beta2AR ag CP1 52.8 | B2AR FAP counter inactive
O=C(NC(=S)Nc1ccccc1Cl)c1cncc(C#Cc2ccccc2)c1	none
O=C1c2cccc3cccc(c23)C(=O)N1c1nccs1	none
CN(C)C(CNC(=O)c1ccc(NC(=O)CC#N)cc1)c1ccccc1 (stereo unspecified)	Beta2AR agonist 47.5 | Beta2AR ag CP1 inactive | B2AR FAP counter inactive
CCOc1cc2[nH]c(=S)n(CCOC)c(=O)c2cc1OCC	none
CCOc1ccc(CNC(=O)c2ccc(NC(=O)C3=CSCCO3)cc2)cc1	Beta2AR agonist 105.4 | Beta2AR ag CP1 21.4 | B2AR FAP counter inactive
COc1ccc(S(=O)(=O)N2CCN(Cc3ccc4c(c3)OCO4)CC2)cc1F	none
Cc1ccc(S(=O)(=O)Nc2ccc(O)c(Sc3ncn[nH]3)c2)cc1	none
CCOC(=O)c1c(C)[nH]c(C)c1C(=O)COC(=O)c1cccc(S(=O)(=O)N(CC)CC)c1	Beta2AR agonist 44 | Beta2AR ag CP1 inactive | B2AR FAP counter inactive
CC(=O)NC(c1ccccc1)c1nc(-c2cccc(C#N)c2)cs1 (stereo unspecified)	none (no result: Beta2AR agonist, APJ antag, PfG6PD inh, APJ ag, CCR6 antag)
COc1ccc(-n2nc3c(N4CCC(C(=O)NCc5cccc(C)c5)CC4)nnc(C)c3c2C)cc1	Beta2AR agonist 92.4 | Beta2AR ag CP1 27.2 | B2AR FAP counter inactive

Compound activity as filed in PubChem.
